Test results taken from publication PMC8853703 (Chemical research in toxicology, 2021).

Columns and labels:
Type in all cases: cell-based, porcine
LLC-PK1 cells [1] = assay: JC-10 mitochondrial transmembrane potential assay; conditions: for effect of cisplatin on ΔΨm: CDDP 20 μM alone
caspase-9 = assay: Caspase-9 activity assay; conditions: CDDP 20 μM alone, 24 h
Procedure, shortened: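 Supernatant was mixed 1:1 with HEPES pH 7.4 caspase buffer (CHAPS, glycerol, EDTA, 10 mM DTT) holding 100 μM Ac-LEHD-pNA. Incubation was 90 min at 37 °C, read as absorbance at 400 nm, with activity normalised to BCA total protein.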

LLC-PK1 cells [2] = assay: MitoSOX Red mitochondrial superoxide detection assay; conditions: CDDP 20 μM alone, 24 h
Procedure, shortened: (§1)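 LLC-PK1 cells (M199, 10% FBS, 1% PS; 37 °C, 5% CO2) were seeded at 1×10^4 cells/well overnight. Probe loading was 5 μM CM-H2DCFDA for 30 min (general ROS) or 2.5 μM MitoSOX Red for 10 min (mitochondrial superoxide), then 3 PBS washes. […] After PBS washes, fluorescence was read in PBS at Ex/Em 485/535 nm (DCF) or 510/580 nm (MitoSOX). Three independent experiments.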

LLC-PK1 cells [3] = assay: CM-H2DCFDA general reactive oxygen species quantitation assay; conditions: CDDP 20 μM alone, 24 h
Procedure, shortened: as §1

caspase-3 = assay: Caspase-3 activity assay; conditions: CDDP 20 μM alone, 24 h

Structure (SMILES) | ΔΨm with positive control (LLC-PK1 cells [1]; FCCP 10 μM) | effect of cisplatin on caspase-9 activity (caspase-9) | effect of cisplatin on O2•− generated in mitochondria (LLC-PK1 cells [2]) | effect of cisplatin on ΔΨm (LLC-PK1 cells [1]; 6 h) | effect of cisplatin on ΔΨm (LLC-PK1 cells [1]; 24 h) | effect of cisplatin on ΔΨm (LLC-PK1 cells [1]; 48 h) | effect of cisplatin on general ROS (LLC-PK1 cells [3]) | effect of cisplatin on caspase-3 activity (caspase-3)
N#CC(C#N)=NNc1ccc(OC(F)(F)F)cc1 [FCCP, Carbonyl cyanide-p-trifluoromethoxyphenylhydrazone] | depolarized ΔΨm |  |  |  |  |  |  | 
N.N.[Cl][Pt][Cl] [cisplatin, cis-Diamminedichloroplatinum (II), reference compound] |  | greatly elevated | increased | not significantly affected | substantial loss of the ΔΨm | nearly complete gradient collapse | increased | greatly elevated
